Laboratory results reported in ChEMBL document CHEMBL1137451, “Synthesis and evaluation of antifungal properties of a series of the novel 2-amino-5-oxo-4-phenyl-5,6,7,8-tetrahydroquinoline-3-carbonitrile and its analogues” (Bioorg Med Chem, 2007).
The source made the active and inactive calls. No cut-off for these calls is given here.

Columns and labels:
[1] = test system: Fusarium oxysporum; assay: Antifungal activity against Fusarium oxysporum 2 at 40 ug/disc after 24 hrs by disc diffusion method; assay type: functional; details: for zone of inhibition at 40 µg/disc: read-out: IZ
Procedure, shortened: (§1)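 Yeast suspensions (C. albicans strains 1, 2) and mycelial suspensions (F. oxysporum strains 1, 2; Mucor sp.) spread on YPG (0.3% yeast extract, 0.5% peptone, 1% glucose) or PDA agar. Compound applied on filter-paper discs at the stated amount; 28 °C, 24 h. Read-out is inhibition zone diameter. Controls: 50% v/v DMSO vehicle, cycloheximide, amphotericin B.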

[2] = test system: Fusarium oxysporum; assay: Antifungal activity against Fusarium oxysporum 1 at 40 ug/disc after 24 hrs by disc diffusion method; assay type: functional; details: for zone of inhibition at 40 µg/disc: read-out: IZ; procedure, shortened: as §1
[3] = test system: Fusarium oxysporum; assay: Antifungal activity against Fusarium oxysporum 2 at 60 ug/disc after 24 hrs by disc diffusion method; assay type: functional; details: for zone of inhibition at 60 µg/disc: read-out: IZ; procedure, shortened: as §1
[4] = test system: Candida albicans; assay: Antifungal activity against Candida albicans 2 at 60 ug/disc after 24 hrs by disc diffusion method; assay type: functional; details: for zone of inhibition at 60 µg/disc: read-out: IZ; procedure, shortened: as §1
[5] = test system: Mucor; assay: Antifungal activity against Mucor at 100 ug/disc after 24 hrs by disc diffusion method; assay type: functional; details: for zone of inhibition at 100 µg/disc: read-out: IZ; procedure, shortened: as §1
[6] = test system: Mucor; assay: Antifungal activity against Mucor at 40 ug/disc after 24 hrs by disc diffusion method; assay type: functional; procedure, shortened: as §1
[7] = test system: Fusarium oxysporum; assay: Antifungal activity against Fusarium oxysporum 1 at 100 ug/disc after 24 hrs by disc diffusion method; assay type: functional; details: read-out: IZ; procedure, shortened: as §1
[8] = test system: Fusarium oxysporum; assay: Antifungal activity against Fusarium oxysporum 1 at 60 ug/disc after 24 hrs by disc diffusion method; assay type: functional; details: for zone of inhibition at 60 µg/disc: read-out: IZ; procedure, shortened: as §1
[9] = test system: Fusarium oxysporum; assay: Antifungal activity against Fusarium oxysporum 2 at 100 ug/disc after 24 hrs by disc diffusion method; assay type: functional; details: read-out: IZ; procedure, shortened: as §1
[10] = test system: Candida albicans; assay: Antifungal activity against Candida albicans 1 at 60 ug/disc after 24 hrs by disc diffusion method; assay type: functional; details: for zone of inhibition at 60 µg/disc: read-out: IZ; procedure, shortened: as §1
[11] = test system: Candida albicans; assay: Antifungal activity against Candida albicans 1 at 100 ug/disc after 24 hrs by disc diffusion method; assay type: functional; details: read-out: IZ; procedure, shortened: as §1
[12] = test system: Candida albicans; assay: Antifungal activity against Candida albicans 2 after 24 hrs by disc diffusion method; assay type: functional
Procedure, shortened: (§2)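 Disc diffusion on Candida albicans strains 1 and 2 (yeast suspension), Fusarium oxysporum strains 1 and 2 and Mucor sp. (mycelial suspension), spread on YPG or PDA agar. Compound at graded amounts per filter-paper disc, 28 °C for 24 h. MIC taken as the lowest amount giving a 2 mm inhibition zone. Controls: 50% v/v DMSO vehicle, cycloheximide, amphotericin B.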

[13] = test system: Candida albicans; assay: Antifungal activity against Candida albicans 2 at 100 ug/disc after 24 hrs by disc diffusion method; assay type: functional; details: read-out: IZ; procedure, shortened: as §1
[14] = test system: Candida albicans; assay: Antifungal activity against Candida albicans 1 after 24 hrs by disc diffusion method; assay type: functional; procedure, shortened: as §2
[15] = test system: Fusarium oxysporum; assay: Antifungal activity against Fusarium oxysporum 1 after 24 hrs by disc diffusion method; assay type: functional; procedure, shortened: as §2
[16] = test system: Mucor; assay: Antifungal activity against Mucor at after 24 hrs by disc diffusion method; assay type: functional; procedure, shortened: as §2
[17] = test system: Benjaminiella poitrasii; assay: Inhibition of yeast hypha transition at 20 ug/mL after 4 hrs
[18] = test system: Candida albicans; assay: Antifungal activity against Candida albicans 2 at 40 ug/disc after 24 hrs by disc diffusion method; assay type: functional; details: for zone of inhibition at 40 µg/disc: read-out: IZ; procedure, shortened: as §1
[19] = test system: Candida albicans; assay: Antifungal activity against Candida albicans 1 at 40 ug/disc after 24 hrs by disc diffusion method; assay type: functional; details: for zone of inhibition at 40 µg/disc: read-out: IZ; procedure, shortened: as §1
[20] = test system: Fusarium oxysporum; assay: Antifungal activity against Fusarium oxysporum 2 after 24 hrs by disc diffusion method; assay type: functional; procedure, shortened: as §2
[21] = test system: Benjaminiella poitrasii; assay: Inhibition of Benjaminiella poitrasii chitin synthase at 4 ug/mL
Procedure, shortened: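 Chitin synthase from Benjaminiella poitrasii measured with and without compound at 4 µg/ml, using a non-radioactive chitin synthase assay. Nikkomycin Z used as reference.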

[22] = test system: Mucor; assay: Antifungal activity against Mucor at 60 ug/disc after 24 hrs by disc diffusion method; assay type: functional; details: for zone of inhibition at 60 µg/disc: read-out: IZ; procedure, shortened: as §1

MIC [12] [µg/disc] | MIC [14] [µg/disc] | MIC [15] [µg/disc] | MIC [20] [µg/disc] | inhibition [21] [%] | Compound | zone of inhibition at 60 µg/disc [3] [mm] | zone of inhibition at 60 µg/disc [4] [mm] | Activity [6] | zone of inhibition at 100 µg/disc [7] [mm] | zone of inhibition at 60 µg/disc [8] [mm] | zone of inhibition at 100 µg/disc [9] [mm] | zone of inhibition at 60 µg/disc [10] [mm] | zone of inhibition at 100 µg/disc [11] [mm] | zone of inhibition at 100 µg/disc [13] [mm] | inhibition at 20 µg/mL [17] [%] | zone of inhibition at 40 µg/disc [18] [mm] | zone of inhibition at 40 µg/disc [19] [mm] | zone of inhibition at 40 µg/disc [1] [mm] | zone of inhibition at 40 µg/disc [2] [mm] | Activity [5] | further results
40 | 40 | 60 | 60 | 81 | N#Cc1c(N)nc2c(c1-c1ccc(Cl)cc1)C(=O)CCC2 | 4 | 3 | inactive | 7 | 4 | 7 | 3 | 5 | 5 | 95 | 2 | 2 |  |  |  | Activity [1]: inactive; Activity [2]: inactive; zone of inhibition at 100 µg/disc [5]: 10 mm; MIC [16]: 60 µg/disc; zone of inhibition at 60 µg/disc [22]: 7 mm
60 | 60 | 40 | 40 | 86 | N#Cc1c(N)nc2c(c1-c1ccccc1Cl)C(=O)CCC2 | 3 | 2 | inactive | 6 | 3 | 6 | 2 | 4 | 4 | 95 |  |  | 2 | 2 |  | zone of inhibition at 100 µg/disc [5]: 10 mm; MIC [16]: 60 µg/disc; Activity [18]: inactive; Activity [19]: inactive; zone of inhibition at 60 µg/disc [22]: 7 mm
40 | 40 | 40 | 40 | 81 | N#Cc1c(N)nc2c(c1-c1ccc(F)cc1)C(=O)CCC2 | 3 | 4 | inactive | 7 | 3 | 7 | 4 | 6 | 6 | 95 | 2 | 2 |  |  |  | Activity [1]: inactive; Activity [2]: inactive; zone of inhibition at 100 µg/disc [5]: 12 mm; MIC [16]: 60 µg/disc; zone of inhibition at 60 µg/disc [22]: 9 mm
40 | 40 | 40 | 40 | 91 | Cc1ccc(-c2c(C#N)c(N)nc3c2C(=O)CCC3)cc1 | 3 | 4 | inactive | 7 | 3 | 7 | 4 | 7 | 7 | 90 | 3 | 3 | 2 | 2 |  | zone of inhibition at 100 µg/disc [5]: 14 mm; MIC [16]: 60 µg/disc; zone of inhibition at 60 µg/disc [22]: 10 mm
60 | 60 | 40 | 40 | 76 | N#Cc1c(N)nc2c(c1-c1cccc(N)c1)C(=O)CCC2 | 3 | 3 |  | 5 | 3 | 5 | 3 | 6 | 6 | 95 |  |  | 2 | 2 |  | zone of inhibition at 100 µg/disc [5]: 10 mm; zone of inhibition at 40 µg/disc ([6]; read-out: IZ): 5 mm; MIC [16]: 40 µg/disc; Activity [18]: inactive; Activity [19]: inactive; zone of inhibition at 60 µg/disc [22]: 7 mm
40 | 40 | 40 | 40 | 91 | N#Cc1c(N)nc2c(c1-c1cccc(N3C(=O)C=CC3=O)c1)C(=O)CCC2 | 3 | 5 | inactive | 7 | 3 | 7 | 5 | 7 | 7 | 95 | 3 | 3 | 3 | 3 | inactive | Activity [22]: inactive

Second part, the compound before the results:

Compound | MIC [12] [µg/disc] | MIC [14] [µg/disc] | MIC [15] [µg/disc] | MIC [20] [µg/disc] | inhibition [21] [%] | zone of inhibition at 60 µg/disc [3] [mm] | zone of inhibition at 60 µg/disc [4] [mm] | Activity [6] | zone of inhibition at 100 µg/disc [7] [mm] | zone of inhibition at 60 µg/disc [8] [mm] | zone of inhibition at 100 µg/disc [9] [mm] | zone of inhibition at 60 µg/disc [10] [mm] | zone of inhibition at 100 µg/disc [11] [mm] | zone of inhibition at 100 µg/disc [13] [mm] | inhibition at 20 µg/mL [17] [%] | zone of inhibition at 40 µg/disc [18] [mm] | zone of inhibition at 40 µg/disc [19] [mm] | zone of inhibition at 40 µg/disc [1] [mm] | zone of inhibition at 40 µg/disc [2] [mm] | Activity [5] | further results
CC(=O)Nc1nc2c(c(-c3ccc(C)cc3)c1C#N)C(=O)CCC2 | 60 | 60 | 60 | 60 | 66 | 3 | 3 | inactive | 5 | 3 | 5 | 3 | 7 | 7 | 90 |  |  |  |  | inactive | Activity [1]: inactive; Activity [2]: inactive; Activity [18]: inactive; Activity [19]: inactive; Activity [22]: inactive
N#Cc1c(N)nc2c(c1-c1cccc(NC(=O)Nc3cccc(-c4c(C#N)c(N)nc5c4C(=O)CCC5)c3)c1)C(=O)CCC2 | 40 | 40 | 60 | 60 | 91 | 2 | 3 | inactive | 6 | 2 | 6 | 3 | 7 | 7 | 95 | 3 | 3 |  |  | inactive | Activity [1]: inactive; Activity [2]: inactive; Activity [22]: inactive
N#Cc1c(N)nc2c(c1-c1cccc(NC(=O)CCN3CCOCC3)c1)C(=O)CCC2 | 40 | 40 | 40 | 40 | 61 | 3 | 2 | inactive | 5 | 3 | 5 | 2 | 7 | 7 | 95 | 2 | 2 | 2 | 2 | inactive | Activity [22]: inactive
COc1ccc(NC(=O)Nc2cccc(-c3c(C#N)c(N)nc4c3C(=O)CCC4)c2)cc1 | 40 | 40 | 100 | 100 | 71 |  | 3 | inactive | 2 |  | 2 | 3 | 6 | 6 | 95 | 2 | 2 |  |  | inactive | Activity [1]: inactive; Activity [2]: inactive; Activity [3]: inactive; Activity [8]: inactive; Activity [22]: inactive
COc1cc(-c2c(C#N)c(N)nc3c2C(=O)CCC3)cc(OC)c1OC | 100 | 100 | 20 | 20 | 81 | 2 |  | inactive | 4 | 2 | 4 |  | 7 | 7 | 95 |  |  | 2 | 2 | inactive | Activity [4]: inactive; Activity [10]: inactive; Activity [18]: inactive; Activity [19]: inactive; Activity [22]: inactive
